Results: BindingDB's records for doi:10.1021/jm991078x (Insituto De Qu?mica M?dica (Csic), 1999)

Tests used:
[1] = target: T1, Gastrin/cholecystokinin type B receptor (Rattus norvegicus, UniProt P30553); assay: Binding affinity by competitive inhibition of the radioligand [3H]pCCK-8 at Cholecystokinin type B receptor from rat cerebral cortex membrane
T1 sequence (P30553 whole entry): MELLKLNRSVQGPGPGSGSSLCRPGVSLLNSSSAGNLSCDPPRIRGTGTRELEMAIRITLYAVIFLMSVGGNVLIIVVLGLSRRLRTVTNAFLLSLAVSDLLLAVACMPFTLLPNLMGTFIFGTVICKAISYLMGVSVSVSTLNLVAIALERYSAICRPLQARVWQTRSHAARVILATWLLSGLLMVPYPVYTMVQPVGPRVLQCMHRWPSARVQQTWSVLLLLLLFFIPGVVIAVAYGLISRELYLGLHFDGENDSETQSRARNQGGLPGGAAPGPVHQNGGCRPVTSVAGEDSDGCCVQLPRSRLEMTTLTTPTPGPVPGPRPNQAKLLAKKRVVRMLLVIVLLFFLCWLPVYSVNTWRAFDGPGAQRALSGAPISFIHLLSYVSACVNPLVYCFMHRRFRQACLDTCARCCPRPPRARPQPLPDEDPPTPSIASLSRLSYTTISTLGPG

[2] = target: T2, Cholecystokinin receptor type A (Rattus norvegicus, UniProt P30551); assay: Binding affinity by competitive inhibition of the radioligand [3H]pCCK-8 at Cholecystokinin type A receptor from rat pancreas
T2 sequence (P30551 whole entry): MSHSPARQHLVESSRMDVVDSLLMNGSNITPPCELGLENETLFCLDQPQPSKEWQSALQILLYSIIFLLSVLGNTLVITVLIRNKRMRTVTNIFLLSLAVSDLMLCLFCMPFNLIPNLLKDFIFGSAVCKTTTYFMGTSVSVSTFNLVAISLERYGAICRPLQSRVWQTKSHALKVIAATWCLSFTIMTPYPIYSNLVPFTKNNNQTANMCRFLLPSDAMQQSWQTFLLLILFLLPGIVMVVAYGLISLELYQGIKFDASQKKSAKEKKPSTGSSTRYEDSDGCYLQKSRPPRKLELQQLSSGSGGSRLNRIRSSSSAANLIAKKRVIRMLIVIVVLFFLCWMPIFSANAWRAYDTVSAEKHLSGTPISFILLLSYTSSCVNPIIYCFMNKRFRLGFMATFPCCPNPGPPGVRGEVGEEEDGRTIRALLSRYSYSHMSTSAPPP
Method in brief: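 Rat pancreas homogenized in Pipes HCl pH 6.5 with 30 mM MgCl2, centrifuged twice at 50000g, 4 °C. Membranes (0.2 mg protein/tube) incubated with 0.5 nM [3H]pCCK-8 plus bacitracin and soybean trypsin inhibitor (0.2 mg/mL each) for 120 min at 25 °C. […]. Seven concentrations in triplicate, at least three experiments.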

SMILES | IC50 [1] | IC50 [2]
O=C(N[C@H]1CCCN2C(=O)N(Cc3ccccc3)C(=O)C[C@H]12)c1cc2ccccc2[nH]1 | > 10 µM | > 1 µM
O=C(Cc1c[nH]c2ccccc12)N[C@H]1CCCN2C(=O)N(Cc3ccccc3)C(=O)C[C@@H]12 [N-((4aS,5S)-2-Benzyl-1,3-dioxo-octahydro-pyrido[1,2-c]pyrimidin-5-yl)-2-(1H-indol-3-yl)-acetamide; compound with 1H-indole-3-carboxylic acid ((4aR,5R)-2-benzyl-1,3-dioxo-octahydro-pyrido[1,2-c]pyrimidin-5-yl)-amide] | > 10 µM | > 1 µM
